Source: PubChem
The list is not random: actives were taken first. Their share in the collection is about 2.3%.
OXTR potentiator: potentiates the human oxytocin receptor response | CHO-OTR cells, Fluo-8 calcium fluorescence, potentiator mode; 0% = oxytocin EC15, 100% = EC100 | activation, % at 3 µM | 320,000 compounds, 0.061% hits | P30559 | AID 2445;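 active = activation above that plate's cutoff, the mean activation of tested compounds plus 3 SD, cut at about 6.6% in these data, passing the limit was not always enough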;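 also: 100% uses oxytocin at 75 nM as the full agonist control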
Target sequence (P30559 whole entry, looked up): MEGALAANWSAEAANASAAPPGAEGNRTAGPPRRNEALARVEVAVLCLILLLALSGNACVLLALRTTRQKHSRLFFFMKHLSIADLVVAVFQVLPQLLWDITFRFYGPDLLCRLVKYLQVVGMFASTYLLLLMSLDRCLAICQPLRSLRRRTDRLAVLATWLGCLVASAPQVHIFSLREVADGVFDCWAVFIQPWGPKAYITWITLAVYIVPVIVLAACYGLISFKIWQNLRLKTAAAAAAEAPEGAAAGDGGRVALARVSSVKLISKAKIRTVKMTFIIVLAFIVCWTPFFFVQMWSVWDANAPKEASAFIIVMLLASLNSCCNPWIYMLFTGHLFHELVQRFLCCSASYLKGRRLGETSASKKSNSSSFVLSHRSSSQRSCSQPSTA
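Replication – single well per compound, singlicate · Assay system – CHO cell line stably expressing human OTR · Timing – 6 min pre-incubation, 100 s read · Measure – normalized max/min fluorescence ratio, % activation · Doses – 3.0 µM, one dose · Detection – Fluo-8 calcium dye fluorescence · Probe or stimulus – oxytocin near EC15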
TAAR1 ag: human TAAR1 agonism; activation, % at 3 µM; CHO RD-HGA16 TAAR1, Fluo-8 calcium fluorescence; vehicle wells 0%, saturating PEA agonist 100%; 360,000 compounds, 0.99% hits;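 active = activation above the mean activation of all test compounds in the run plus 3 SD, cut at about 38% in these data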
Target sequence (Q96RJ0 whole entry, looked up): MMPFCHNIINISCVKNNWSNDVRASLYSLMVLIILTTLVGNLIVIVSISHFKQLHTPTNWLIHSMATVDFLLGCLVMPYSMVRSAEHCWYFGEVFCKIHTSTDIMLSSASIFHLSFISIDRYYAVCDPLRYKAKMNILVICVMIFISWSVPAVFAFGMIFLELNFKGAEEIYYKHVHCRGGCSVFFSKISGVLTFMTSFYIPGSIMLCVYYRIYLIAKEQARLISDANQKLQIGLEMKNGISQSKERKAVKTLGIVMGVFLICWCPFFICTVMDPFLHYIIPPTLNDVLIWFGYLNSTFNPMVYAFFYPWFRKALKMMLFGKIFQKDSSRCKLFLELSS
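Test system: RD-HGA16 (CHO) cells co-expressing Gα16 and hTAAR1 | Doses: Single dose, 3 µM | Schedule: 17-24 h seeding, 75 min 37 °C dye, 30 min RT | Evaluation: % activation from peak over basal fluorescence ratio, DMSO-to-PEA scaled | Technique: Kinetic Fluo-8 calcium fluorescence | Benchmarks: Low control DMSO, high control PEA (EC100)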
TAAR1 antag: human TAAR1 antagonism; CHO RD-HGA16 TAAR1, Fluo-8 calcium fluorescence, antagonist; inhibition, % at 3 µM; AID 624466; Q96RJ0; 360,000 compounds, 1.5% hits;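 active = inhibition above a per-plate cutoff, the mean inhibition of test compounds on that plate plus 3 SD, cut at about 49% in these data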;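 also: 0% = DMSO plus EC80 beta-PEA response and 100% = DMSO alone without agonist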
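test system = CHO RD-HGA16 cells bearing hTAAR1 | replication = singlicate | controls = DMSO-only wells and EC80 β-PEA-stimulated wells | reagent = EC80 β-phenethylamine stimulus | read-out basis = percent inhibition of PEA-evoked calcium signal, max/basal emission ratio | schedule = seeding 17-24 h prior, 75-min 37 °C, 30-min RT dye loading | signal = kinetic Fluo-8 calcium fluorescence measurement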
OXTR agonist: agonists of human oxytocin receptor; activation, % at 3 µM; AID 2435; 320,000 compounds, 0.32% hits; CHO-OTR cells, Fluo-8 calcium fluorescence; normalized: DMSO 0%, oxytocin 100%;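 active = activation above the mean of all tested compounds plus 3 SD, cutoff set per screening run, cut at about 20% in these data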;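 also: peak over basal fluorescence ratio from a 100 s FLIPR kinetic read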
V1R ag counter: counter-screen for oxytocin receptor agonists: human V1a receptor agonists. P37288. CHO-V1R cells, Fluo-8 calcium fluorescence, agonist mode; 0% DMSO, 100% 3 nM vasopressin. activation, % at 3 µM. 320,000 compounds, 0.25% hits;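 active = activation above the mean activation of all tested compounds plus 3 SD, per screening run, cut at about 20% in these data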;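 also: signal is peak over basal fluorescence ratio across a 100 second FLIPR read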
OXTR pot confirm: confirmation of human oxytocin receptor potentiators; shares compounds with OXTR potentiator; CHO-OTR cells, Fluo-8 calcium fluorescence, potentiation; scaled from low-dose to maximal oxytocin; activation, % at 3 µM; 180 tested, under 10 active; AID 434985;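 active = mean percent activation over triplicates above a cutoff set from solvent-only control plates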;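 also: compounds tested in the presence of an EC15 dose of oxytocin; 0% = EC15 oxytocin with DMSO and 100% = EC100 oxytocin with DMSO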
The depositor's hits bear a star; nt = no result given.

SMILES	OXTR potentiator	TAAR1 ag	TAAR1 antag	OXTR agonist	V1R ag counter	OXTR pot confirm
CCN1CCc2c(OCC(=O)N3CCCc4ccccc43)cccc2C1=O	-6.7	5.2	-4.6	0.3	1.3	nt
Cc1ccc(NC(=O)CCS(=O)(=O)c2ccccc2)cc1S(=O)(=O)N1CCOCC1	11.4*	4.8	-12.7	2.3	1.2	-0.8
O=C(COc1ncnc2ccc(Br)cc12)NC1CCCC1	12.7*	3.7	-10.4	1.1	0.4	-5.8
Cc1ccc(OCCOc2ccc(Br)cc2/C=N\NC(N)=O)cc1	-1.0	3.1	-6.6	-1.6	-1.2	nt
CCC(=O)c1ccc(OCC(=O)OCC(=O)NCc2cccs2)cc1	-11.3	1.7	-10.6	-0.7	0.0	nt
COc1ccc2cc(S(=O)(=O)N3CCOCC3)ccc2c1	11.2*	0.4	4.2	0.2	0.5	-4.0
O=c1cc(-c2c(F)c(F)c(F)c(F)c2F)oc2c(F)c(F)c(F)c(F)c12	19.2*	nt	nt	-1.9	-1.1	11.0*
CCOc1ccccc1NC(=O)c1cccc(NC(=O)CC(c2ccccc2)c2ccccc2)c1	26.4*	33.9	20.6	3.5	2.0	9.7*
CC1CN(C(C)C)C(=S)N(c2ccccc2)C1=O (centres undefined)	nt	0.7	-25.6	nt	nt	nt
O=C(Nc1ccccc1N1CCN(C(=O)c2ccc(Cl)cc2)CC1)c1ccc(Br)cc1	-2.6	5.9	18.2	0.8	-0.1	nt
COc1ccc2c(c1)OC[C@H]1[C@H]2N2C(=O)c3cc(F)ccc3NC(=O)[C@@]2(C)[C@H]1c1ccccc1	12.9*	-1.5	6.7	1.9	1.8	-8.2
CCOC(=O)c1sc(NC(=O)c2cc(-c3ccccc3C)nc3ccccc23)c(C#N)c1C	-15.8	15.1	-4.7	12.8	9.6	nt
COc1ccc(OC)c(-c2nnc(SCC(=O)N3CCCc4ccccc43)o2)c1	0.9	9.9	-0.8	-1.8	1.3	nt
CN(Cc1nc2ccccc2c(=O)[nH]1)C(=O)c1ccc(S(=O)(=O)N2CCCC2)cc1	12.9*	0.2	5.6	2.6	-0.2	-3.0
CC(=O)N(Cc1ccccc1)c1ccccc1C(=O)O	0.4	0.4	-44.0	1.5	0.2	nt
NC(=O)c1ccccc1NS(=O)(=O)c1ccc(F)cc1	-6.3	2.6	-6.3	0.5	0.8	nt
CCOC(=O)c1c(CN2CCC(C)CC2)oc2ccc(OC)cc12	11.9*	7.7	-20.7	-2.3	-1.0	-5.5
COc1cccc(OCCCOc2ccc([N+](=O)[O-])cc2Cl)c1	-6.7	1.7	14.7	0.5	1.4	nt
Cc1c(C(=O)NCc2ccc3c(c2)OCCO3)sc(=O)n1Cc1ccc2c(c1)OCO2	nt	3.0	25.1	nt	nt	nt
COc1cc(OC)c(C(=O)OCC(=O)c2ccc3c(c2)NC(=O)CO3)cc1OC	-2.6	12.1	12.7	2.9	2.2	nt
COc1cc(OC)cc(-c2c(-c3cccs3)c3cc(-c4ccc(C(N)=O)cc4)ccc3n2C)c1	12.9*	17.1	-5.2	2.5	2.4	-5.2
COC(=O)C1=C(C)N(Cc2ccc(C(F)(F)F)cc2)C(=NCc2ccc3c(c2)OCO3)NC1c1ccccc1 (centres undefined)	nt	32.0	34.6	nt	nt	nt
Nc1nonc1-n1nnc(C(=O)N/N=C/c2ccncc2)c1-c1cccs1	-7.7	10.5	-9.4	1.7	2.5	nt
CC(C)(C)OC(=O)C[C@@H]1C/C=C\C[C@H](CC(=O)N(CCO)Cc2ccccc2)C(=O)NC[C@@H](c2ccccc2)OC1=O	-2.7	7.2	12.2	-1.9	-0.6	nt
O=C(O)c1ccc(-c2nnn(Cc3ccccc3F)n2)cc1	7.6*	-3.9	-22.0	1.9	1.6	-4.3
SMILES	OXTR potentiator	TAAR1 ag	TAAR1 antag	OXTR agonist	V1R ag counter	OXTR pot confirm
C/C(=N/NC(=O)CNC(=O)c1ccccn1)c1cccc([N+](=O)[O-])c1	11.8*	7.4	10.8	1.1	1.2	-2.9
CN(C(=O)c1cccc(NC(=O)Cc2ccc([N+](=O)[O-])cc2)c1)C1CCCC1	-7.0	7.6	9.9	5.9	6.0	nt
O=C(COC(=O)c1nc(Cl)ccc1Cl)Nc1ccc2c(c1)OCO2	-0.3	-1.2	-2.5	-2.1	-0.5	nt
CC1=C(C(=O)O)N2C(=O)C(NC(=O)c3c(F)cccc3F)C2SC1 (centres undefined)	nt	2.0	-3.5	nt	nt	nt
O=C(CSc1nnc2c(n1)[nH]c1ccccc12)N1CCCCC1	1.0	-1.0	9.1	-0.1	0.0	nt
CCOC(=O)N1CCN(C(=O)COc2ccc(Cl)cc2)CC1	12.2*	11.9	6.3	1.8	1.3	-5.7
O=C(CSc1ncnc2sc3c(c12)CCC3)NCC1CCCO1 (centres undefined)	20.4*	1.0	-22.9	-0.9	1.6	-3.1
CCOC(=O)c1sc(C)c2c1NC1(CCCCC1)NC2=O	10.8*	1.6	-2.8	-1.5	-1.5	0.7
CCOc1ccc(C(=O)N2CCc3ccccc32)cc1	12.2*	-1.1	-2.6	-1.5	-0.6	-0.4
COCCCNc1c2c(nc3nnnn13)CCCC2	13.5*	0.5	-18.5	2.2	0.5	-1.8
CCNc1nc(NC(C)C)nc(N(C)C#N)n1	13.1*	1.9	5.8	-1.0	0.6	2.7
CC(C)(C)NC(=O)c1cc(C(C)(C)C)c(O)c(C(C)(C)C)c1	10.4*	15.0	2.9	-2.7	0.8	-1.8
COc1cc(/C=C2/S/C(=N/S(=O)(=O)Cc3ccccc3)NC2=O)c([N+](=O)[O-])cc1OC	13.1*	-0.6	-11.4	2.2	1.2	-4.5
CCOc1ccccc1Oc1c(C)oc2cc(OC(=O)c3ccco3)ccc2c1=O	13.2*	7.8	-0.8	-0.9	0.0	0.9
CCCN(CCC)CCNC(=O)CCC(=O)Nc1ccc2nc(N3CCN(C)CC3)cc(C)c2c1	12.3*	5.0	-10.1	0.3	0.6	-0.9
COc1ccc(NC(=O)/C(Cl)=C(/Cl)S(=O)Cc2ccccc2)cn1 (centres undefined)	19.6*	41.1*	73.8*	-1.0	1.4	4.8
COc1cccc(N2C(=O)CC(N3CCN(c4ccc([N+](=O)[O-])cc4)CC3)C2=O)c1 (centres undefined)	0.2	0.8	13.9	3.9	2.6	nt
O=C(COc1ccc2ccccc2c1)Nc1cccc2c1C(=O)NC2=O	1.4	nt	nt	0.2	0.6	nt
COC(=O)c1cc(S(=O)(=O)N2CCCCC2C)c[nH]1 (centres undefined)	11.0*	1.8	-25.6	0.5	0.9	-7.7
Cc1cc(C(=O)N2CCN(CCc3ccccc3)CC2)no1	10.3*	0.5	6.0	1.0	-0.5	-2.5
